Data set [1] can be described thus: Aqueous solubility of the compound in PBS at pH 7.4 after 1 hr by LC/MS analysis. Format: physicochemical. In short, it runs like this:
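The compound was dried down from DMSO and taken up in 1x PBS (pH 7.4) or FaSIF (pH 6.8). Samples were shaken 1 h, equilibrated at RT for 72 h, then centrifuged.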

The nature of data set [2]: Oral bioavailability in dog. The class given is ADME, organism-based, Canis lupus familiaris. The note with it: in vivo.
The species entered for a further data set is Bos taurus. The experiment in a line: Inhibition of bovine I1-receptor assessed as remaining enzyme activity at 10 uM relative to untreated control.
Data set [3] concerns the target Dual specificity protein kinase CLK4 (Homo sapiens) (UniProt Q9HAZ1). As to the kind of experiment: Inhibition of human CLK4 (135 to 481 residues) expressed in bacterial system assessed as remaining enzyme activity at 1 uM by KINOMEScan assay relative to control.
Data set [4] concerns the target T1, Mitogen-activated protein kinase 12 (Homo sapiens) (UniProt P53778).
T1 sequence (whole entry): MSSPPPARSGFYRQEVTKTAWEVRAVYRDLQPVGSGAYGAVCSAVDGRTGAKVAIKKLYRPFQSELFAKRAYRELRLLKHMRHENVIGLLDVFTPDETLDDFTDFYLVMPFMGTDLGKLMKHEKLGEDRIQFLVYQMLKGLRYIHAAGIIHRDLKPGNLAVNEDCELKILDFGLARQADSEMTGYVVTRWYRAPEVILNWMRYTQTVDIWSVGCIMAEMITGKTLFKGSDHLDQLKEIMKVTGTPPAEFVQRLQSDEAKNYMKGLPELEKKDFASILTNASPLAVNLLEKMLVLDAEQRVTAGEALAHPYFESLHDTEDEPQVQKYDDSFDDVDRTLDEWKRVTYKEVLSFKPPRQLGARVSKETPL
As to the kind of experiment: Inhibition of full length human p38-gamma expressed in bacterial system assessed as remaining enzyme activity at 1 uM by KINOMEScan assay relative to control.

Data set [5] addresses Dual specificity tyrosine-phosphorylation-regulated kinase 1A (Homo sapiens) (UniProt Q13627). As to the kind of experiment: Inhibition of human DYRK1A (129 to 509 residues) expressed in mammalian system assessed as remaining enzyme activity at 1 uM by KINOMEScan assay relative to control.
For data set [6], the system named is KMS-12-BM. As to the kind of experiment: Antitumor activity against human KMS-12-BM cells xenografted in SCID-bg mouse assessed as tumor growth inhibition at 10 mg/kg, po qd measured twice per week. The note with it: read-out: TGI. Format: functional.
For data set [7], the system named is KMS-12-BM. The experiment in a line: Antitumor activity against human KMS-12-BM cells xenografted in SCID-bg mouse assessed as tumor growth inhibition at 25 mg/kg, po qd measured twice per week. The class given is functional. The note with it: read-out: TGI.
Data set [8] relates to KMS-12-BM. As to the kind of experiment: Antitumor activity against human KMS-12-BM cells xenografted in SCID-bg mouse assessed as tumor growth inhibition at 50 mg/kg, po qd measured twice per week. The class given is functional. Particulars: read-out: TGI.
For data set [9], the system named is KMS-12-BM. The experiment in a line: Antitumor activity against human KMS-12-BM cells xenografted in SCID-bg mouse assessed as tumor growth inhibition at 100 mg/kg, po qd measured twice per week. Format: functional. The note with it: read-out: TGI.
In data set [10] the test system is Mus musculus. The experiment in a line: In vivo inhibition of pan Pim in SCID-bg mouse xenografted with human KMS-12-BM cells assessed as phosphorylation of BAD peptide at Serine 112 residue at 100 mg/kg, po qd measured at 1 hr post dose relative to control. Format: functional. Also noted: scale not given: the % may be the effect or the level left.
Data set [11] deals with Mus musculus. As to the kind of experiment: In vivo inhibition of pan Pim in SCID-bg mouse xenografted with human KMS-12-BM cells assessed as phosphorylation of BAD peptide at Serine 112 residue at 10 mg/kg, po qd measured at 4 hrs post dose relative to control. Also noted: scale not given: the % may be the effect or the level left. Format: functional.
Data set [12] has as its system Mus musculus. The experiment in a line: In vivo inhibition of pan Pim in SCID-bg mouse xenografted with human KMS-12-BM cells assessed as phosphorylation of BAD peptide at Serine 112 residue at 25 mg/kg, po qd measured at 4 hrs post dose relative to control. Also noted: scale not given: the % may be the effect or the level left. The class given is functional.
For data set [13], the system named is Mus musculus. The experiment in a line: In vivo inhibition of pan Pim in SCID-bg mouse xenografted with human KMS-12-BM cells assessed as phosphorylation of BAD peptide at Serine 112 residue at 50 mg/kg, po qd measured at 4 hrs post dose relative to control. Further details: scale not given: the % may be the effect or the level left. Format: functional.
Data set [14] concerns Mus musculus. As to the kind of experiment: In vivo inhibition of pan Pim in SCID-bg mouse xenografted with human KMS-12-BM cells assessed as phosphorylation of BAD peptide at Serine 112 residue at 25 mg/kg, po qd measured at 8 hrs post dose relative to control. Format: functional. Further details: scale not given: the % may be the effect or the level left.
The test system of data set [15] is Mus musculus. The experiment in a line: In vivo inhibition of pan Pim in SCID-bg mouse xenografted with human KMS-12-BM cells assessed as phosphorylation of BAD peptide at Serine 112 residue at 50 mg/kg, po qd measured at 8 hrs post dose relative to control. The class given is functional. Further details: scale not given: the % may be the effect or the level left.

For data set [16], the system named is Mus musculus. The experiment in a line: In vivo inhibition of pan Pim in SCID-bg mouse xenografted with human KMS-12-BM cells assessed as phosphorylation of BAD peptide at Serine 112 residue at 25 mg/kg, po qd measured at 12 hrs post dose relative to control. Further details: scale not given: the % may be the effect or the level left. The class given is functional.

For data set [17], the system named is Mus musculus. The experiment in a line: In vivo inhibition of pan Pim in SCID-bg mouse xenografted with human KMS-12-BM cells assessed as phosphorylation of BAD peptide at Serine 112 residue at 50 mg/kg, po qd measured at 12 hrs post dose relative to control. The class given is functional. Further details: scale not given: the % may be the effect or the level left.

The test system of data set [18] is Mus musculus. The experiment in a line: In vivo inhibition of pan Pim in SCID-bg mouse xenografted with human KMS-12-BM cells assessed as phosphorylation of BAD peptide at Serine 112 residue at 25 mg/kg, po qd measured at 24 hrs post dose relative to control. The class given is functional. Further details: scale not given: the % may be the effect or the level left.

Data set [19] relates to Mus musculus. As to the kind of experiment: In vivo inhibition of pan Pim in SCID-bg mouse xenografted with human KMS-12-BM cells assessed as phosphorylation of BAD peptide at Serine 112 residue at 50 mg/kg, po qd measured at 24 hrs post dose relative to control. Format: functional. Also noted: scale not given: the % may be the effect or the level left.
Data set [20] relates to Mus musculus. The experiment in a line: In vivo inhibition of pan Pim in SCID-bg mouse xenografted with human KMS-12-BM cells assessed as phosphorylation of BAD peptide at Serine 112 residue at 100 mg/kg, po qd measured at 24 hrs post dose relative to control. Format: functional. Also noted: scale not given: the % may be the effect or the level left.

Results on one compound are retold here after ChEMBL document CHEMBL4477213, “Discovery and Optimization of Quinazolinone-pyrrolopyrrolones as Potent and Orally Bioavailable Pan-Pim Kinase Inhibitors” (J Med Chem, 2016).

≈ marks a conversion by molar mass, not a printed value.

Dual specificity protein kinase CLK4 (Homo sapiens), sequence (Q9HAZ1 whole entry, looked up, the tested form may be a part): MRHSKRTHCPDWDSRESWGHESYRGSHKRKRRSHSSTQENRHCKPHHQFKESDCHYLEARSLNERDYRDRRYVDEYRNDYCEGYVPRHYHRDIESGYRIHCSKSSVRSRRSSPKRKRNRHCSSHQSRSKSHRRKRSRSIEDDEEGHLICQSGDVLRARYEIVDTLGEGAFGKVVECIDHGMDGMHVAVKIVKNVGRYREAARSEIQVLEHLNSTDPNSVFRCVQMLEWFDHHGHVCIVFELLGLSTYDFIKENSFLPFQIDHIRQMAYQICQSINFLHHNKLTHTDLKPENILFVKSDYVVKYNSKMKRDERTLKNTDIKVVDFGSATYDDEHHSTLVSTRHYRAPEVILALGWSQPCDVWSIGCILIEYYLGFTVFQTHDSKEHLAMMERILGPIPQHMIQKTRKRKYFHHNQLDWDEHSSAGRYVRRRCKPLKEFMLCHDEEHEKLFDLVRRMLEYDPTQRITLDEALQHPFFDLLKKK

As to `C[C@H]1NC(=O)c2cc(-c3cccc4c(=O)n(C)c(NC(C)(C)C)nc34)[nH]c21`, in [1], the solubility at 1 h is 60 µM (≈ 21.9 µg/mL). Moreover, the bioavailability in [2] came to 44%. Further, the Activity in the data set listed under Bos taurus was under 10%; in data set [3] it was 0.2%; in data set [4], 0.9%; in data set [5] it was 6%; in the data set with Mus musculus [10] it was 61%; with Mus musculus [11] it was 50%. Besides, the Activity came out at 60% in the data set on Mus musculus [12]; 66% in the data set with Mus musculus [13]; 60% with Mus musculus [14]; 85% in the data set with Mus musculus [15]; 37% with Mus musculus [16]; 65% in the data set with Mus musculus [17]. Further, the Activity came out at 0% in the data set on Mus musculus [18], 10% in the data set with Mus musculus [19] and 21% in the data set on Mus musculus [20]. For the same compound, the inhibition in vivo at 10 mg/kg with KMS-12-BM [6] was 30%. Also, the inhibition in vivo at 25 mg/kg with KMS-12-BM [7] was 65%. Also, in the data set on KMS-12-BM [8], the inhibition in vivo at 50 mg/kg stood at 93%. In the data set with KMS-12-BM [9], the inhibition in vivo at 100 mg/kg came out at 95%.
